# Experimental data collected from several papers.
# Protocols differ between the studies behind these lines.
# ST14: Suppressor of tumorigenicity 14 protein (ST14, Homo sapiens, UniProt Q9Y5Y6)
# CDK2 with cyclin A2: Cyclin-dependent kinase 2, with cyclin A2 (CDK2, Homo sapiens, UniProt P24941)
Compound,target,effect on,mode,technique,tested at,quantity,result
N=C(N)NCCC[C@H](NC(=O)[C@H](Cc1cccc2ccccc12)NC(=O)[C@H](Cc1cscn1)NC(=O)CCc1ccccc1)C(=O)c1nc2ccccc2s1,ST14,enzyme activity,inhibitor,,0.1 µM,remaining activity,6%
CC(=O)Nc1c(N)nc(SCC(=O)N/N=C/c2ccc([N+](=O)[O-])cc2)[nH]c1=O,CDK2 with cyclin A2,enzyme activity,inhibitor,,200 pM,inhibition,1.89%
CNc1ncc2c(/C=C/C(=O)N3CCC(OC)CC3)nn(Cc3cccc(C(F)(F)F)c3)c2n1,"Serine/threonine-protein kinase VRK1 (VRK1, Homo sapiens, UniProt Q99986)",enzyme activity,inhibitor,radiometric,1 µM,remaining activity,100%
CC(=O)Nc1c(N)nc(SCC(=O)NN)[nH]c1=O,CDK2 with cyclin A2,enzyme activity,inhibitor,,1 µM,inhibition,73%
C=CC[C@H](NC(=O)[C@H](Cc1cscn1)NC(=O)CCc1ccccc1)C(=O)N[C@@H](CCCNC(=N)N)C(=O)c1nc2ccccc2s1,ST14,enzyme activity,inhibitor,,0.1 µM,remaining activity,41%
CNC(=O)c1cc(Oc2ccc(NC(=O)Nc3ccc(Cl)c(C(F)(F)F)c3)cc2)ccn1,CDK2 with cyclin A2,enzyme activity,inhibitor,,20 nM,inhibition,43.1%
COc1cc(-c2cncc3c2CN(C)Cc2cc(N4CCNCC4)ccc2-3)cc(OC)c1OC,"Cyclin-dependent kinase 2, with cyclin A (CDK2, Homo sapiens, UniProt P24941)",enzyme activity,inhibitor,,1 µM,remaining activity,100%
Cc1cc([C@@H](C)Nc2ccccc2C(=O)O)c2nc(N3CCC(F)(F)CC3)c(C#N)c(=O)n2c1,"Angiopoietin-1 receptor (TEK, Homo sapiens, UniProt Q02763)",binding,,competition with immobilised ligand,10 µM,remaining binding,100%
CCC[C@H](NC(=O)[C@H](Cc1cscn1)NC(=O)CCc1ccccc1)C(=O)N[C@@H](CCCNC(=N)N)C(=O)c1nc2ccccc2s1,ST14,enzyme activity,inhibitor,,0.1 µM,remaining activity,45%
C=CC(=O)N1CCC(COCC(=O)N2CCN(c3nc(-c4cnc(N)nc4C(F)F)nc(N4CCOC[C@@H]4C)n3)CC2)CC1,"ALK tyrosine kinase receptor (ALK, Homo sapiens, UniProt Q9UM73, L1196M)",binding,,competition with immobilised ligand,1 µM,remaining binding,77%
